The source made the active and inactive calls. The rule behind the calls is not given here.
Tests used:
[1] = biological target: 11-beta-hydroxysteroid dehydrogenase 1 (Mus musculus, UniProt P50172); test: Inhibition of mouse liver microsome 11betaHSD1 expressed in HEK293 cells assessed as conversion of [3H]cortisone into [3H]cortisol by scintillation proximity assay; format: cell-based
Procedure, shortened: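 Enzyme source: microsomes from HEK-293 cells stably transfected with full-length murine 11β-HSD1 (G418 700 µg/ml selection). Incubated with NADPH and [3H]cortisone. [3H]cortisol captured by monoclonal antibody on protein A-coated SPA beads. IC50 from curve fitting; mean of at least three independent experiments. Kinetics: cortisone 1.6–62.5 nM, with or without 1 µM inhibitor.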

3T3-L1 [2] = test: Induction of adipogenesis in mouse 3T3L1 assessed as increase in triglyceride level at 1 uM after 5 days relative to control; format: functional
Procedure, shortened: (§1)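 Confluent 3T3-L1 preadipocytes (DMEM, 10% newborn bovine serum) differentiated with 1 µM dexamethasone, 0.5 mM IBMX and 1.0 µg/ml insulin in DMEM with 5% NBS. Compound present at 0.1 or 1 µM; medium changed every 2 days over 5 days. Triglyceride normalized to protein in sonicated homogenates; expressed as % change versus vehicle control.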

3T3-L1 [3] = test: Induction of adipogenesis in mouse 3T3L1 assessed as increase in triglyceride level at 0.1 uM after 5 days relative to control; format: functional; procedure, shortened: as §1
[4] = biological target: T1, Peroxisome proliferator-activated receptor gamma (Homo sapiens, UniProt P37231); test: Agonist activity at human PPARgamma expressed in U2OS cells by luciferase transactivation assay; format: functional, cell-based
T1 sequence (P37231 whole entry): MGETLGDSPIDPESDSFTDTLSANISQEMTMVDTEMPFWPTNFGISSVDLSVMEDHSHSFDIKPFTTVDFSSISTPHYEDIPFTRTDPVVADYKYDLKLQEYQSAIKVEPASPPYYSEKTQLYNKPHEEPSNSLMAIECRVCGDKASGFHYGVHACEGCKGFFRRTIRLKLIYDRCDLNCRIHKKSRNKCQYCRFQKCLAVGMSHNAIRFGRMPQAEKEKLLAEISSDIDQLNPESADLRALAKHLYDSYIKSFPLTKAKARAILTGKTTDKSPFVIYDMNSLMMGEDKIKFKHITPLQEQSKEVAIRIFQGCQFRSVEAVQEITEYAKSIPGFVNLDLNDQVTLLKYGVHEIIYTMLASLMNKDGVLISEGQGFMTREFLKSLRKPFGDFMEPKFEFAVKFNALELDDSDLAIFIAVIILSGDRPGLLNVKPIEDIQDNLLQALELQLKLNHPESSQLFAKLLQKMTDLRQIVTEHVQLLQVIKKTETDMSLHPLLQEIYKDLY
Procedure, shortened: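 Transfected U2OS cells (McCoy's 5A, 10% FBS) seeded the day before transfection. Each well received 60 ng DNA: hRXR, pCMV Gal, receptor expression vector and reporter. 24 h later, switched to 10% charcoal-stripped FBS DMEM and exposed to compound for 24 h (0.1% DMSO final). Luciferase normalized to galactosidase. EC50 from logistic dose-response fit; mean of at least three independent experiments.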

Rattus norvegicus [5] = test: Hypolipidemic activity in monosodium L-glutamate-treated obese Wistar rat assessed as reduction in serum triglyceride level at 5 mg/kg, po for 6 weeks measured after 10 hrs post dose fasting; format: functional, organism-based; design: dose 5 mg/kg
Procedure, shortened: (§2)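 Obesity model: MSG-lesioned Wistar rats (4 g/kg sc neonatally for 7 days), aged 11-12 months, randomized by body weight and serum TG. Dosed orally daily for 6 weeks. Blood glucose and serum TG measured weekly after a 10 h fast.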

Rattus norvegicus [6] = test: Adipogenic activity in monosodium L-glutamate-treated obese Wistar rat assessed as decrease in total fat mass at 5 mg/kg, po after 6 weeks; format: functional, organism-based; design: dose 5 mg/kg
Procedure, shortened: (§3)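 Obesity model: newborn Wistar rats given MSG 4 g/kg subcutaneously for 7 days from day 2 of life, weaned day 21. At 11-12 months, randomized by body weight and serum TG. Dosed orally daily for 6 weeks. Body weight measured weekly. At sacrifice, organ weights, body fat, visceral and subcutaneous fat weighed; liver triglyceride content assessed.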

Rattus norvegicus [7] = test: Hypoglycemic activity in monosodium L-glutamate-treated obese Wistar rat assessed as reduction in blood glucose level at 5 mg/kg, po for 4 weeks measured after 10 hrs post dose fasting; format: functional, organism-based; design: dose 5 mg/kg; procedure, shortened: as §2
Mus musculus = test: Hypolipidemic activity in KK-Ay mouse assessed as reduction in serum triglyceride level at 10 mg/kg, po for 6 weeks measured after 4 hrs post dose fasting; format: functional, organism-based; design: dose 10 mg/kg
Procedure, shortened: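 KKAy mice (n = 10) randomized by body weight and fed glucose. Dosed orally in 0.25% CMC-Na or vehicle for 6 weeks; blood glucose measured twice weekly. At end, fasted 4 h before sacrifice; blood taken for glucose and serum TG.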

Rattus norvegicus [8] = test: Adipogenic activity in monosodium L-glutamate-treated obese Wistar rat assessed as reduction in liver triglyceride content at 5 mg/kg, po after 6 weeks; format: functional, organism-based; design: dose 5 mg/kg; procedure, shortened: as §3

Chain of 11-beta-hydroxysteroid dehydrogenase 1 (P50172 whole entry): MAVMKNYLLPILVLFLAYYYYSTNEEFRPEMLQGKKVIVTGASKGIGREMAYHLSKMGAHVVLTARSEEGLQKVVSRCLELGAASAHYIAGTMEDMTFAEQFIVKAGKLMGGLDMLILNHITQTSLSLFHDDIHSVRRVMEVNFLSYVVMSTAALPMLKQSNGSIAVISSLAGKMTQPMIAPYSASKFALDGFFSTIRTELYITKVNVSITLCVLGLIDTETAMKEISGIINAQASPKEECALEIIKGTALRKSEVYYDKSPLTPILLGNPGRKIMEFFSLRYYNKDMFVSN

Row | SMILES | IC50 [1] [µM] | EC50 [4] [µM] | Activity (3T3-L1 [2]) [%] | Activity (3T3-L1 [3]) [%] | Activity (Rattus norvegicus [5]) | Activity (Rattus norvegicus [6]) | Activity (Rattus norvegicus [7]) | Activity (Mus musculus) | Activity (Rattus norvegicus [8])
1 | COc1ccccc1C(=O)N1CCN(c2cc(Oc3ccc(CC(C)(Oc4ccccc4)C(=O)O)cc3)nc(N)n2)CC1 (stereo unspecified) | ≥ 10 | ≥ 50 | – | – | – | – | – | – | –
2 | Cc1cccc(CN2CCN(c3cc(Oc4ccc(CC(C)(Oc5ccccc5)C(=O)O)cc4)nc(N)n3)CC2)c1 (stereo unspecified) | 2.37 | 4.46 | -2.33 | -1.04 | – | – | – | – | –
3 | CC(Cc1ccc(Oc2cc(N3CCN(C(=O)c4ccccc4)CC3)nc(N)n2)cc1)(Oc1ccccc1)C(=O)O (stereo unspecified) | 3.29 | ≥ 50 | – | – | – | – | – | – | –
4 | CN(CCOc1ccc(CC2SC(=O)NC2=O)cc1)c1ccccn1 (stereo unspecified) [ROSIGLITAZONE] | – | – | 34.1 | 22.05 | Active | inactive | Active | Active | inactive
5 | CC(Cc1ccc(Oc2cc(N3CCN(C(=O)c4ccco4)CC3)nc(N)n2)cc1)(Oc1ccccc1)C(=O)O (stereo unspecified) | ≥ 10 | ≥ 50 | – | – | – | – | – | – | –

More lines, in order of falling IC50 [1], values ahead:

Row | IC50 [1] [µM] | EC50 [4] [µM] | SMILES | Activity (3T3-L1 [2]) [%] | Activity (3T3-L1 [3]) [%] | Activity (Rattus norvegicus [5]) | Activity (Rattus norvegicus [6]) | Activity (Rattus norvegicus [7]) | Activity (Mus musculus) | Activity (Rattus norvegicus [8])
6 | 2.34 | 3.5 | CC(Cc1ccc(Oc2cc(N3CCN(Cc4cccc5ccccc45)CC3)nc(N)n2)cc1)(Oc1ccccc1)C(=O)O (stereo unspecified) | 4.47 | 0.45 | – | – | – | – | –
7 | 1.32 | 5.54 | CC(Cc1ccc(Oc2cc(N3CCN(CC4CCCCC4)CC3)nc(N)n2)cc1)(Oc1ccccc1)C(=O)O (stereo unspecified) | -15.43 | -30.21 | – | – | – | – | –
8 | 0.015 | – | CC1(C)[C@@H](O[C@H]2O[C@H](C(=O)O)[C@@H](O)[C@H](O)[C@H]2O[C@@H]2O[C@H](C(=O)O)[C@@H](O)[C@H](O)[C@H]2O)CC[C@]2(C)[C@H]3C(=O)C=C4[C@@H]5C[C@@](C)(C(=O)O)CC[C@]5(C)CC[C@@]4(C)[C@]3(C)CC[C@@H]12 [GLYCYRRHIZIN] | – | – | – | – | – | – | –

— ChEMBL document CHEMBL1153062, “Discovery of novel dual functional agent as PPARgamma agonist and 11beta-HSD1 inhibitor for the treatment of diabetes” (Bioorg Med Chem, 2009)
